Source: PubChem
NR1D1 modulator: modulates human Rev-erb alpha binding to DNA | P20393 | Rev-erbα–FITC-DNA binding, fluorescence polarization, 90 min | activity, % at 10 µM | 0.79% of 370,000 active | AID 1259318;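 active means activity above about 14%, limit read from the data; passing the limit was not always enough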;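 further: 0% = DMSO wells with 35 nM protein and 100% = DMSO wells with 750 nM protein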
Target sequence (P20393 whole entry, looked up): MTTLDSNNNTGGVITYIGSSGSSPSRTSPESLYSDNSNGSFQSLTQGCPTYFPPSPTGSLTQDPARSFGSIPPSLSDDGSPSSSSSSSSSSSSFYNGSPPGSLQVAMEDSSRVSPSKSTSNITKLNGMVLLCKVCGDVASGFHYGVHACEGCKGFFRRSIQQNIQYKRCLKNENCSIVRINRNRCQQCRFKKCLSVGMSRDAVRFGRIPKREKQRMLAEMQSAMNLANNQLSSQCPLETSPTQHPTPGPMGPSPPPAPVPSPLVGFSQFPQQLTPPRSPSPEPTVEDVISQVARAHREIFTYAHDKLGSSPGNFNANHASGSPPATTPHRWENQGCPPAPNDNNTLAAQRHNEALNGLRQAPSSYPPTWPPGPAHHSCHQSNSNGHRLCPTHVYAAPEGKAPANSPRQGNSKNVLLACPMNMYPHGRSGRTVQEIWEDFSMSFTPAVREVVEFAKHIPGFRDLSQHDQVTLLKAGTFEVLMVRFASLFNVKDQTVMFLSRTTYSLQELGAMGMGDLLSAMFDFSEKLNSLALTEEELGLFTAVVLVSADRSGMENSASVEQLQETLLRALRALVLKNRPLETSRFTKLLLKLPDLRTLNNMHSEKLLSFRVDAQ
rCAG binder: r(CAG) repeat RNA binding; TO-PRO-1 dye displacement fluorescence; inhibition, % at 3 µM; 1.3% of 370,000 active; AID 651821;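 active means inhibition above the plate cutoff, the mean of all test compounds on that plate plus 3 SD, cut at about 35% in these data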;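 further: 0% = DMSO alone and 100% = 100 µM mitoxantrone as full dye displacement; higher means more dye released from RNA so lower well fluorescence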
PG9 binder: binds the HIV-1 gp120 antibody PG9 | TR-FRET gp120-PG9 antibody binding | inhibition, % at 6.7 µM | 0.43% of 360,000 active | AID 624416; in the data active means inhibition above about 8.5%
NR2E3 ag-1: NR2E3 (human) agonism | Q9Y5X4 | GST-NR2E3/biotin-RetCOR TR-FRET, 1536-well | inhibition of corepressor binding, % at 4.78 µM | 0.12% of 320,000 active | AID 2300;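 active means percent inhibition above the cutoff of mean plus 3 SD of all tested compounds, set per screening campaign, cut at about 20% in these data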;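 further: 0% = DMSO wells and 100% = biotin wells as full block of FRET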
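Test system: GST-NR2E3 and biotin-RetCOR proteins | Quantity: 1.35 nM GST-tagged NR2E3 final | Medium: Tris pH 7.5 | Also added: 7 nM biotin-RetCOR | Dosing: Compound at 4.8 µM, single dose | Timing: 5 h at 4 °C | Detection: Time-resolved FRET | Read-out basis: Percent inhibition | Benchmarks: Biotin wells as high control, 0.6% DMSO wells as low control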
NR2E3 ag-2: activates human NR2E3 receptor; Q9Y5X4; CHO-S Gal4-NCOR/VP16-NR2E3 two-hybrid, luciferase; inhibition of corepressor binding, % at 3.98 µM; 0.35% of 360,000 active; AID 602229;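 active means inhibition above the mean of all tested compounds plus 3 SD, cut at about 70% in these data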;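 further: 0% = DMSO with NR2E3 transfected cells and 100% = cells lacking NR2E3 construct; higher means lower luciferase signal from less NR2E3 corepressor binding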
PG9 binder conf: PG9 antibody binding, confirmed | shares compounds with PG9 binder | TR-FRET PG9 antibody binding, biochemical | 90% of 1,500 active | inhibition, % at 6.7 µM; in the data active means inhibition above about 9%
PGV04 Ab binding: binds control antibody PGV04 in PG9 binder counter-screen | shares compounds with PG9 binder | TR-FRET PGV04 antibody-gp120 binding, biochemical | inhibition, % at 6.7 µM | 95% of 1,500 active | AID 651604; in the data active means inhibition above about 9.5%
PG9 bind DR: PG9 antibody binding, dose response | IC50, µM | 95 tested, under 10 active | TR-FRET PG9 antibody-gp120 binding inhibition | shares compounds with PG9 binder | AID 651848; in the data active means IC50 below about 10 µM
PGV04 DR counter: binds control antibody PGV04 in PG9 counter-screen; AID 651937; TR-FRET binding to control antibody PGV04; 20% of 95 active; shares compounds with PG9 binder; IC50, µM
PG126 binding DR: binds control antibody PG126 in PG9 counter-screen; shares compounds with PG9 binder; TR-FRET binding to antibody PG126, counterscreen; IC50, µM; 20% of 95 active
NR1D1 mod conf: confirmation of modulators of human Rev-erb alpha DNA binding. shares compounds with NR1D1 modulator. Rev-erb alpha FITC-DNA binding, fluorescence polarization, 90 min. activation, % at 25 µM. 61% of 3,000 active. AID 1259319;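 active means activation at or above a set limit, or at least 3 SD above the negative control mean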;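 further: 0% = 35 nM protein with DMSO and 100% = 750 nM protein high control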
RORg DNA counter: RORgamma DNA-binding activity, dose-response counter-screen | shares compounds with NR1D1 modulator | 8% of 910 active | purified RORgamma protein-FITC-DNA binding, fluorescence polarization | IC50, µM;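 active means Compounds whose fitted half-maximal concentration for disrupting protein-DNA binding is below 10 micromolar; the record names Rev-erb in its text, so the target is in doubt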
Active calls of the source: *. An excerpt weighted towards active compounds, which were near 2.6% of everything screened. Unless noted, no stated cut-off is given here; in the data, active means IC50 below about 9 µM; inactive means the rest.

What do the screens show for `CC1CCN(C(=O)CSc2nc3ccccc3s2)CC1`?
NR1D1 modulator: 0.7; rCAG binder: -0.9; PG9 binder: -2.0; NR2E3 ag-1: 2.4; NR2E3 ag-2: -137.9

Results for COc1ccc(CCNC(=O)c2ccc3c(c2)N(Cc2ccccc2)CCS3)cc1OC ?
NR1D1 modulator: -1.0; rCAG binder: 3.4; PG9 binder: 1.6; NR2E3 ag-1: 4.7; NR2E3 ag-2: -23.9

How did CCOC(=O)c1ccn(CSc2c(F)c(F)cc(F)c2F)n1 do in these assays?
NR1D1 modulator: 0.0; rCAG binder: -0.9; PG9 binder: 2.3; NR2E3 ag-1: 3.6; NR2E3 ag-2: -4.9

How did O=C(CNC(=O)c1sc2ccccc2c1Cl)NCc1cccc(C(F)(F)F)c1 do in these assays?
NR1D1 modulator: 31.1*; rCAG binder: 2.9; PG9 binder: 15.4*; NR2E3 ag-1: 7.3; NR2E3 ag-2: 18.4; PG9 binder conf: 17.3*; PGV04 Ab binding: 19.1*; NR1D1 mod conf: 17.3*

Results for CCc1ccccc1NC(=O)COc1ccc2oc(-c3ccc(OC)cc3)cc(=O)c2c1 ?
NR1D1 modulator: 27.4*; rCAG binder: 2.5; PG9 binder: 17.8*; NR2E3 ag-1: -0.1; NR2E3 ag-2: 0.4; PG9 binder conf: 77.9*; PGV04 Ab binding: 47.6*; PG9 bind DR: >67; PGV04 DR counter: 3.7*; PG126 binding DR: 3.63*; NR1D1 mod conf: -0.1

Results for Cc1cn([C@H]2C[C@H](O)[C@@H](/C=C/C(=O)NCCc3ccc(S(N)(=O)=O)cc3)O2)c(=O)[nH]c1=O ?
NR1D1 modulator: -7.4; rCAG binder: 0.1; PG9 binder: -0.4; NR2E3 ag-2: -2.4

What do the screens show for `CCCCS(=O)(=O)NC(=O)C1(C)CCN1C(=O)C/C=C/c1ccccc1` (stereo not given)?
NR1D1 modulator: -1.6; rCAG binder: 8.8; PG9 binder: 2.4; NR2E3 ag-2: -0.6

What do the screens show for `CCCN(CCC)CCNS(=O)(=O)c1ccc2c(c1)CCN2C(=O)C1CCC1`?
NR1D1 modulator: 7.1; rCAG binder: -3.8; PG9 binder: -0.9; NR2E3 ag-1: 0.9; NR2E3 ag-2: 0.9

Results for CC1(C)C(=O)Nc2ccccc2N1C(=O)COC(=O)CNS(=O)(=O)c1ccc(F)c(F)c1F ?
NR1D1 modulator: -4.0; rCAG binder: 3.9; PG9 binder: -2.0; NR2E3 ag-1: 0.7; NR2E3 ag-2: 24.3

How did CC(=O)c1ccc(N2CCN(S(=O)(=O)c3cc4c(cc3C)NC(=O)CO4)CC2)cc1 do in these assays?
NR1D1 modulator: 31.3*; rCAG binder: 10.3; PG9 binder: 36.6*; NR2E3 ag-1: -8.8; NR2E3 ag-2: -5.0; PG9 binder conf: 33.3*; PGV04 Ab binding: 47.6*; NR1D1 mod conf: 22.9*

How did C[C@H](CO)N1C[C@H](C)[C@H](CN(C)C(=O)Nc2cccc(F)c2)OCc2cnnn2CCCC1=O do in these assays?
NR1D1 modulator: -1.5; rCAG binder: 1.7; PG9 binder: 0.6

Results for Cc1cc(NC(=O)COc2ccc3oc4ccccc4c3c2)no1 ?
NR1D1 modulator: 35.9*; rCAG binder: 2.0; PG9 binder: 22.6*; NR2E3 ag-1: 7.1; NR2E3 ag-2: -0.1; PG9 binder conf: 22.7*; PGV04 Ab binding: 31.9*; NR1D1 mod conf: 25.8*

What do the screens show for `Cc1ccc(Sc2ccc(NC(=O)c3ccc(S(C)(=O)=O)cc3Cl)cc2)cc1`?
NR1D1 modulator: 46.0*; rCAG binder: 2.7; PG9 binder: 47.7*; NR2E3 ag-1: 0.6; NR2E3 ag-2: 0.8; PG9 binder conf: 41.1*; PGV04 Ab binding: 62.1*; NR1D1 mod conf: 21.6*

How did COc1ccccc1NC(=O)c1sc2ncn(Cc3ccccc3C)c(=O)c2c1C do in these assays?
NR1D1 modulator: 62.2*; rCAG binder: 2.9; PG9 binder: 52.1*; NR2E3 ag-1: 6.3; NR2E3 ag-2: 22.0; PG9 binder conf: 54.6*; PGV04 Ab binding: 74.2*; NR1D1 mod conf: 23.0*

What do the screens show for `C[C@@H]1CC2C3CCC4=CC(=O)C=C[C@]4(C)[C@@]3(F)[C@@H](O)C[C@]2(C)[C@@]1(O)C(=O)CO` (stereo not given in full)?
NR1D1 modulator: -5.0

How did O=C(O)c1cc2ccccc2c2c1C(=O)c1ccccc1-2 do in these assays?
NR1D1 modulator: 4.9; rCAG binder: 4.1; PG9 binder: -6.1; NR2E3 ag-2: -3.1

Results for O=C(c1ccc(Cn2c(=O)[nH]c3ccsc3c2=O)cc1)N1CCN(c2ccccc2)CC1 ?
NR1D1 modulator: 1.2; rCAG binder: -2.4; PG9 binder: -0.3; NR2E3 ag-1: 3.1; NR2E3 ag-2: -5.1

Results for Cc1ccccc1NC(=O)c1c(C)nc(SCC(=O)OCc2ccccc2)c(C#N)c1-c1ccc(F)cc1 ?
NR1D1 modulator: 5.7; rCAG binder: 4.4; PG9 binder: -1.4; NR2E3 ag-1: -2.6; NR2E3 ag-2: 4.3

What do the screens show for `CCOC(=O)N1CCC(NC(=O)c2ccc3c(c2)N(Cc2ccc(C)cc2)CCS3)CC1`?
NR1D1 modulator: 29.9*; rCAG binder: 2.0; PG9 binder: 22.5*; NR2E3 ag-1: 1.7; NR2E3 ag-2: -3.8; PG9 binder conf: 30.6*; PGV04 Ab binding: 43.7*; NR1D1 mod conf: 6.9

How did COc1ccc(NC(=O)COC(=O)c2ccc3c(c2)OCO3)c(OC)c1 do in these assays?
NR1D1 modulator: 174.8*; rCAG binder: -0.1; PG9 binder: 22.2*; NR2E3 ag-2: -24.6; PG9 binder conf: 33.2*; PGV04 Ab binding: 28.5*; PG9 bind DR: >67; PGV04 DR counter: inactive; PG126 binding DR: inactive; NR1D1 mod conf: 180.2*; RORg DNA counter: >40

Results for COC(=O)[C@@]12C[C@@H](CC(=O)NCc3cccs3)C(=O)N(Cc3cccc4ccccc34)C1=CCC(C)(C)C2 ?
NR1D1 modulator: -6.7; rCAG binder: 8.8; PG9 binder: 0.0

Results for CCCNC(=O)c1ccc2c(=O)n3c(-c4ccc(C)cc4)csc3nc2c1 ?
NR1D1 modulator: 25.9*; rCAG binder: 4.3; PG9 binder: 24.2*; NR2E3 ag-1: 8.2; NR2E3 ag-2: 12.7; PG9 binder conf: 36.6*; PGV04 Ab binding: 67.9*; NR1D1 mod conf: 24.2*

How did CC(=O)N(c1ccc2oc(=O)sc2c1)S(=O)(=O)c1cccs1 do in these assays?
NR1D1 modulator: 8.5; rCAG binder: 29.9; PG9 binder: 1.3; NR2E3 ag-1: -0.9; NR2E3 ag-2: -43.6
